Bioassay records deposited in PubChem by Broad Institute.
Shown are actives, neighbours in structure and some others; about 2.8% of the full set was active somewhere.
SIRT5 inh – inhibitors of human sirtuin-5 desuccinylase; Q9NXA8; Purified SirT5, succinyl-peptide AMC, trypsin-coupled fluorescence; inhibition, % at 15 µM; 330,000 tested, 1.1% active; AID 652115; in the data active means inhibition above about 15%; inconclusive means no clear call, values can overlap the other calls
Target sequence (Q9NXA8 whole entry, looked up): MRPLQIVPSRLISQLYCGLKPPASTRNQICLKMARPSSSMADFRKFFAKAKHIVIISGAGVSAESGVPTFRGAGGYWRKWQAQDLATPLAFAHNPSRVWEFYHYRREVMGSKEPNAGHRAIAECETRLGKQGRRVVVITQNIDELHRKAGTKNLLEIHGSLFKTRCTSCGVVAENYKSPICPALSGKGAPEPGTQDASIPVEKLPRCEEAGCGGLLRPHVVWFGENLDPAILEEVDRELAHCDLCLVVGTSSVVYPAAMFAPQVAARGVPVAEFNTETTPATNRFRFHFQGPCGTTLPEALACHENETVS
E-sel inducer – E-selectin induction on HUVECs. P16581. HUVEC E-selectin immunofluorescence imaging; normalized: neutral wells 0, TNF-alpha wells 100. activation, % at 7.58 µM. 260,000 tested, 0.37% active. AID 686992;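 active means mean E-selectin-positive cell signal at least 10% of the positive control, reached in at least 60% of replicates, without over 20% cell loss; inconclusive means no rule given, readout overlaps actives, possibly toxicity-flagged; inactive means the rest, including those meeting only one limit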
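Assay system: HUVEC, human umbilical vein endothelial cells / Amount: 3,000 HUVEC/well / Controls: TNF-alpha positive control, DMSO neutral control / Compound dosing: single concentration / Medium: EGM-2 over gelatin coat / Evaluation: percent E-selectin-positive cells / Signal: immunofluorescence imaging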
DENV2 CPE – protects cells from dengue virus 2 cytopathic effect. DENV2-infected cells, cytopathic effect rescue, plate reader. CPE inhibition, % at 9.99 µM. 350,000 tested, 1.7% active; in the data active means CPE inhibition above about 20%, passing the limit was not always enough; inconclusive means no clear call, values can overlap the other calls; tested in BHK-21 cells
Hits are given with their value; - = inactive; ? = inconclusive; . = no result given.

SMILES | SIRT5 inh | E-sel inducer | DENV2 CPE
Cc1noc(C)c1S(=O)(=O)Nc1ccc2c(c1)C(=O)N([C@H](C)CO)C[C@H](C)[C@@H](CN(C)C(=O)NC1CCCCC1)OCCCC[C@H](C)O2 | - | - | -
CO[C@H]1CN(C)C(=O)c2cc(NC(C)=O)ccc2OC[C@@H](C)N(CC2CC2)C[C@@H]1C | - | - | -
CN(C)CC(=O)N1CCCCN2[C@H](C1)[C@@H](c1ccc(-c3cccc(C(=O)N(C)C)c3)cc1)[C@@H]2CO | - | - | -
Cc1cccc(CC(=O)Nc2sc(C(C)C)cc2C(=O)N2CCOCC2)c1 | - | 66.8 | -
COCCNC(=O)CN1C(=O)NC2(CCCCCC2)C1=O | 17 | . | -
C[C@H]1CN([C@@H](C)CO)C(=O)c2cc(C#CC3(O)CCCC3)cnc2O[C@H]1CN(C)C(=O)Cc1cccnc1 | . | - | -
C[C@@H]1CCCCO[C@H](CN(C)S(=O)(=O)c2ccccc2)[C@H](C)CN([C@@H](C)CO)C(=O)c2cc(NS(=O)(=O)c3ccc(F)cc3)ccc2O1 | - | - | -
Cc1ccc(NC(=O)Cn2cccc2C2=NC(c3ccccc3)CO2)cc1C (stereo not drawn) | - | . | 103
C[C@H]1CN([C@@H](C)CO)C(=O)c2cc(NS(=O)(=O)c3ccccc3)ccc2O[C@H]1CN(C)Cc1ccc(Oc2ccccc2)cc1 | - | - | 34.7
C[C@@H]1CN([C@@H](C)CO)C(=O)Cc2cc(NC(=O)CCN3CCOCC3)ccc2O[C@@H]1CN(C)S(=O)(=O)c1ccc(F)cc1 | - | - | -
O=C(C[C@H]1CC[C@H]2[C@@H](COC[C@@H](O)CN2C(=O)c2ccccc2F)O1)NCc1ccc(F)cc1 | - | - | -
CO[C@H]1CN(C)C(=O)c2ccc(NS(=O)(=O)c3cccc(F)c3)cc2OC[C@H](C)NC[C@H]1C | - | - | -
COc1cccc(S(=O)(=O)N2C[C@@H](O)COC[C@@H]3O[C@@H](CC(=O)N4CCCCC4)CC[C@H]32)c1 | - | - | 29
CC(=O)N(C)C[C@H]1Oc2cc(-c3cccc(F)c3)ccc2S(=O)(=O)N([C@@H](C)CO)C[C@@H]1C | - | - | -
CCS(=O)(=O)Nc1ccc2c(c1)C(=O)N(C)C[C@H](OC)[C@@H](C)CN(Cc1nccs1)[C@H](C)CO2 | - | - | -
O=S(=O)(N[C@@H]1CC[C@@H](CCn2cc(-c3cccnc3)nn2)O[C@@H]1CO)c1ccccc1 | - | - | -
CC(C)CC(=O)N1CCN(Cc2cccc([N+](=O)[O-])c2)CC1 | - | . | -
C[C@@H]1CN([C@@H](C)CO)C(=O)c2cccc(NC(=O)c3ccc(-c4nccs4)cc3)c2O[C@H]1CN(C)C | - | - | 73.0
Cc1ccccc1S(=O)(=O)N1CC(=O)N2[C@H](CO)[C@@H](c3ccc(C#CCN(C)C)cc3)[C@@H]2C1 | - | - | 34
CCCN(C)C[C@@H]1Oc2cc(C#CC3CCCC3)ccc2S(=O)(=O)N([C@@H](C)CO)C[C@@H]1C | - | - | -
C[C@@H]1CN([C@@H](C)CO)S(=O)(=O)c2ccc(C#Cc3ccccn3)cc2O[C@H]1CN(C)Cc1cccc(F)c1 | - | - | -
CCOC(=O)c1cc(-c2ccc(F)cc2)nc2c1c(=O)[nH]c(=O)n2Cc1ccccc1 | - | . | -
C[C@@H]1CN([C@H](C)CO)C(=O)c2cc(NC(=O)NC3CCCCC3)ccc2O[C@H]1CN(C)C(=O)Nc1ccc(C(F)(F)F)cc1 | - | - | -
CO[C@@H]1CN(C)C(=O)c2cc(NS(C)(=O)=O)ccc2OC[C@@H](C)N(C(=O)c2ccc3c(c2)OCO3)C[C@@H]1C | . | ? | -
C[C@@H]1CN([C@@H](C)CO)C(=O)c2c(c3ccccc3n2C)-c2ccccc2CO[C@@H]1CN(C)C(=O)Nc1ccccc1 | - | - | -
SMILES | SIRT5 inh | E-sel inducer | DENV2 CPE
O=C(c1cccc(F)c1)N1C[C@@H]2[C@H](c3ccccc31)[C@H](CO)N2C(=O)C1CCOCC1 | - | - | 23
C[C@H](CO)N1C[C@H](C)[C@@H](CN(C)S(=O)(=O)c2ccccc2F)Oc2ncc(C#Cc3ccccc3)cc2C1=O | - | - | -
C[C@H]1CN([C@@H](C)CO)C(=O)c2cccc(NC(=O)CCCCCC(=O)Nc3ccccc3N)c2O[C@H]1CN(C)Cc1ccc(C(F)(F)F)cc1 | - | - | -
CCO[C@@H]1OC(C(=O)NCc2ccccc2)=C[C@H](c2coc3ccccc3c2=O)[C@H]1CCCO | - | - | 46.7
C[C@@H]1CN([C@H](C)CO)C(=O)Cc2cc(NC(=O)CCC(F)(F)F)ccc2O[C@@H]1CN(C)S(C)(=O)=O | . | 39 | .
CCCNC(=O)N(C)C[C@@H]1Oc2ncc(C#CCc3ccccc3)cc2C(=O)N([C@@H](C)CO)C[C@@H]1C | - | - | ?
C[C@H](NC(=O)C[C@H]1C=C[C@H](NC(=O)Cc2ccccn2)[C@@H](CO)O1)c1ccccc1 | - | - | -
N#Cc1cccc(-c2ccc(C3[C@@H]4CN(C(=O)c5ccc6c(c5)OCO6)C[C@H]3N4)cc2)c1 (stereo partly drawn) | . | - | ?
Cc1ccc2nc(SC(C)C(=O)N3CC(C)OC(C)C3)[nH]c2c1 (stereo not drawn) | 22.4 | - | -
C[C@@H]1CN([C@H](C)CO)C(=O)Cc2cc(NC(=O)CCCCCC(=O)Nc3ccccc3N)ccc2O[C@H]1CN(C)Cc1ccc(Cl)c(Cl)c1 | - | - | -
CC(C)c1cn(CC[C@@H]2CC[C@H](NC(=O)C3CCOCC3)[C@@H](CO)O2)nn1 | - | - | 71
CCOC(=O)Cc1csc(NC(=O)c2ccc(C)cc2)n1 | - | - | -
COc1ccc(OC)c(NC(=O)CCNC(=O)Cn2cnc3ccccc3c2=O)c1 | - | . | -
COc1ccccc1S(=O)(=O)N(C)C[C@@H]1OCc2ccccc2-c2c(n(C)c3ccccc23)C(=O)N([C@H](C)CO)C[C@H]1C | - | - | ?
Cn1cnc(CCNC(=O)C[C@@H]2CC[C@H]3[C@@H](COC[C@@H](O)CN3C(=O)C3CC3)O2)c1 | - | - | -
C[C@@H]1CN([C@H](C)CO)C(=O)c2cc(NC(=O)Nc3ccccc3)ccc2O[C@@H]1CN(C)Cc1ccc(-c2ccccc2)cc1 | - | - | -
C[C@H]1CCCCO[C@H](CN(C)C(=O)Nc2ccc(C(F)(F)F)cc2)[C@@H](C)CN([C@@H](C)CO)C(=O)c2cc(NC(=O)Nc3ccc4c(c3)OCO4)ccc2O1 | - | - | -
CCCNC(=O)N1[C@H](CO)[C@H](c2ccc(C3=CCCC3)cc2)[C@H]1CNC(C)=O | . | - | -
CC(=O)N1CC[C@@H]2[C@H](CO)Nc3ccc(-c4ccccc4)cc3[C@@H]21 | - | - | ?
O=C(c1cccnc1)N1C[C@@H]2[C@H](c3ccccc31)[C@H](CO)N2C(=O)Nc1ccccc1 | - | - | -
Cc1ccc(CC(=O)Nc2cc(C)ccn2)cc1 | - | . | -
